Sampled rows, rich in hits. Any-hit rate of the full collection: about 1.1%.
FAS TE block = inhibitors of human fatty acid synthase thioesterase domain; P49327; recombinant FAS-TE, OMFH fluorogenic substrate, fluorescence endpoint; inhibition, % at 15 µM; hit rate 0.67% among 360,000; AID 602261;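 active = compounds whose normalised, plate-corrected inhibition of enzyme fluorescence in the single-dose primary screen is 50% or more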
SENP1 FRET inh = SENP1 (human) catalytic domain inhibition; hit rate 0.21% among 360,000; Q9P0U3; inhibition, % at 10 µM; recombinant SENP1 catalytic domain, CyPet-SUMO1-YPet FRET cleavage;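 active = inhibition at least 30% at 10 µM, raw YFP signal under a set limit, fluorescence ratio 0.5 to 1.5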
Target sequence (Q9P0U3 419-644 limits assumed): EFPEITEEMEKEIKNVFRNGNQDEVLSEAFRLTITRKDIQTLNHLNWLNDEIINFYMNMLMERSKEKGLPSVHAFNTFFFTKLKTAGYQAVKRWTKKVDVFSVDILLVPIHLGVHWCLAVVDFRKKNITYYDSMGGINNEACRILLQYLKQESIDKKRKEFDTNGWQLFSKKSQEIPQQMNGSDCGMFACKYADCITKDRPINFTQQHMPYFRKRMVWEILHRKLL
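Material: hSENP1 catalytic domain, recombinant; medium: Tris pH 8 with BME, BSA, NP40 and catalase; compound: single concentration of 10 µM compound, 0.5% DMSO final; technique: FRET read of cyan and yellow fluorescence; timing: 50 min enzyme reaction, room temperature, light-protected; reagent: SFCypet-SUMO1-SFYpet substrate at 25 nM; control set: no-enzyme low, enzyme-DMSO high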
Arr AP2 block = blocks beta-arrestin peptide binding to AP2 adaptin. FITC-arrestin peptide / GST-AP2 beads, flow cytometry; AP2 beta2 appendage carries R879A mutation. inhibition, % at 10 µM. hit rate 0.31% among 340,000. AID 504490;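 active = inhibition above a set limit, near 3 SD of compounds lacking own fluorescence, cut at about 54% in these data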
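System: GST-AP2 R879A glutathione beads | Also added: FITC-arrestin peptide, 50 nM | Times: 12 min plus 1 h, RT | Signal: Bead flow cytometry, FITC channel | Buffer or medium: PBS with 0.05% Tween 20 and 0.1% BSA | Read-out basis: Percent drop in bead-associated FITC signal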
GASC-1 inh = blocks human GASC-1 demethylase activity; Q9H3R0; GST-JMJD2C(1-420) H3K9me3 demethylation, DELFIA europium; inhibition, % at 2.35 µM; hit rate 0.069% among 330,000;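 active = more than half of a compound's replicate wells show inhibition beyond 50%, single wells judged on their own value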;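 note: signal counts dimethyl H3K9 product captured on neutravidin plate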
Target sequence (Q9H3R0 1-420 limits assumed): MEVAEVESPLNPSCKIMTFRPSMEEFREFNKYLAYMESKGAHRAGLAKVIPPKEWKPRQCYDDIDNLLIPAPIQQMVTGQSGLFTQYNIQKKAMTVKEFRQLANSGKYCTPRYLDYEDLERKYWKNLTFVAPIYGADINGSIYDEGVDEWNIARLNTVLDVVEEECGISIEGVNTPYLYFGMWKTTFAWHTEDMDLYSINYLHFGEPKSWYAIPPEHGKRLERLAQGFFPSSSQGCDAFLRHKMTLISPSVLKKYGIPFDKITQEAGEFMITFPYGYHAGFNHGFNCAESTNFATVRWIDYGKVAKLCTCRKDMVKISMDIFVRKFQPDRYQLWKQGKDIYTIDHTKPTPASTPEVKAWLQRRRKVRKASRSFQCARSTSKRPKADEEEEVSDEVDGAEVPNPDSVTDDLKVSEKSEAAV
FAS-TE conf = confirmation of human fatty acid synthase thioesterase inhibitors | shares compounds with FAS TE block | recombinant FAS-TE, OMFH fluorogenic substrate, fluorescence | inhibition, % at 15 µM | hit rate 45% among 2,300 | AID 624325;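 active = compounds inhibiting the enzyme by at least 50% at 15 µM in any one of the replicates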
Numbers stand for hits; n = inactive; x = not tested or not shown.

SMILES	FAS TE block	SENP1 FRET inh	Arr AP2 block	GASC-1 inh	FAS-TE conf
O=S(=O)(c1ccc2c(c1)CCN2)N1CCCC1	n	n	n	x	x
O=C(NCc1ccccc1)C(=O)NCC1OCCCN1S(=O)(=O)c1cccs1 (stereo not given)	n	n	n	n	x
O=S(=O)(c1ccc2c(c1)OCCO2)N1CCNCC1	n	n	n	n	x
COc1cc(/C=N/NC(=O)Cc2ccccc2)ccc1Oc1ccc([N+](=O)[O-])cc1[N+](=O)[O-]	58.7	n	n	n	n
C/C(=N\NC(=O)c1ccc(O)cc1O)c1cccnc1	n	n	n	n	x
Cc1ccccc1CS(=O)(=O)c1ncc(Cl)c(C(=O)Nc2ccc(F)cc2)n1	50	n	n	n	n
O=C(CN(C(=O)c1cccc([N+](=O)[O-])c1)C1CCCCC1)Nc1ccc(Cl)c([N+](=O)[O-])c1	81	n	n	n	n
O=C(Nc1nc(-c2ccccc2)cs1)c1ccc(N2CCOCC2)c([N+](=O)[O-])c1	n	n	n	n	x
Cc1cccc(C(=O)NCCC(=O)Nc2ccc(F)c([N+](=O)[O-])c2)c1	54.3	n	n	n	67.8
CN1CCN(C(=O)CSc2ccc(Cl)cc2)CC1	n	n	n	n	x
C/C=C(\C)C(=O)N1CC2(CC(c3cccc(NC(=O)CC(c4ccccc4)c4ccccc4)c3)=NO2)C[C@H]1C(N)=O (stereo not given in full)	x	x	x	n	x
COc1cccc(C(Nc2ccccn2)c2c(NC(=O)c3ccco3)sc(C)c2C)c1 (stereo not given)	54	n	n	n	n
CCOc1ccccc1N(CC(=O)NC1CCCCC1)C(=O)c1nsc(Cl)c1Cl	50	n	n	n	n
O=C1C=C(c2ccc(Cl)c(C(F)(F)F)c2)C[C@@H](c2ccc3c(c2)OCO3)C1	75	n	n	n	58
COCCN1C(=O)CCC1(C)C(=O)NC1CCCCC1 (stereo not given)	n	n	x	x	x
COc1ccc([N+](=O)[O-])cc1NC(=O)C(C)OC(=O)c1ccccc1C(=O)c1ccc(Cl)cc1 (stereo not given)	57.8	n	n	n	n
Cc1cc(Cl)ccc1C(=O)C1CCCN(C(=O)c2ccsc2)C1 (stereo not given)	n	n	n	n	x
CCOc1ccccc1N(CC)C(=O)c1ccc2c(=O)n3c(nc2c1)CCCCC3	56.6	n	n	n	77.4
COc1ccc(Cl)cc1-c1cc(C(=O)NCc2cccc(Cl)c2)[nH]n1	51	n	x	x	51
O=C1OCCN1c1ccccc1	n	n	n	x	x
O=C1[C@H]2[C@@H](c3ccc(F)cc3)N3C(=O)N(c4cccc(Cl)c4)C(=O)[C@@]3(Cc3ccc(Cl)cc3)[C@H]2C(=O)N1C1CCCCC1	85.5	n	n	n	n
Cc1nc2ccc(NC(=O)c3ccco3)cc2nc1C	n	n	n	n	x
Cc1cc2cc(CN(Cc3cccs3)C(c3nnnn3C(C)(C)C)C(C)C)c3nnnn3c2cc1C (stereo not given)	51.9	n	n	n	n
O=C(Cn1cnc2cc([N+](=O)[O-])ccc2c1=O)NC1CCS(=O)(=O)C1 (stereo not given)	n	n	n	n	x
O=C(COc1ccc([N+](=O)[O-])cc1)NNC(=S)NC(=O)c1ccc(Br)cc1	n	n	n	n	x
SMILES	FAS TE block	SENP1 FRET inh	Arr AP2 block	GASC-1 inh	FAS-TE conf
O=C(NC(=S)Nc1ccc(Cl)c(C(=O)O)c1)c1cccc(COc2ccccc2)c1	n	n	n	n	x
C[C@]12C(=O)N(c3cccc(Cl)c3)C(=O)N1[C@@H]1c3ccccc3OC[C@@H]1[C@H]2c1ccccc1	58	n	n	n	n
CCN(CC(=O)NCc1cccs1)S(=O)(=O)c1ccc([N+](=O)[O-])cc1	51.5	n	n	n	52.4
O=C1[C@H]2[C@@H](c3ccc(C(F)(F)F)cc3)N[C@]3(CCCN(Cc4ccc(C(F)(F)F)cc4)C3=O)[C@H]2C(=O)N1Cc1ccccc1	55.2	n	x	x	n
Cc1sc(N2CCN(S(=O)(=O)c3ccc4c(c3)NC(=O)CO4)CC2)nc1-c1ccccc1	70	n	n	n	68
CNS(=O)(=O)c1ccc2c3c(cccc13)C(=O)N2	n	n	n	n	x
O=[N+]([O-])c1ccc(Cl)c(S(=O)(=O)Nc2cccc(-c3ccc(N4CCCC4)nn3)c2)c1	58	n	n	n	66
C/C(=N\NC(=O)c1ccncc1)c1cc2ccccc2oc1=O	n	n	n	n	x
CCn1c2ccccc2c2cc(NC(=O)COC(=O)c3cc(OC)c(OC)cc3OC)ccc21	63.5	n	n	n	n
CCCCNC(=S)N(C)/N=C/c1ccc2c(c1)OCO2	53.3	n	n	n	n
CCCCCc1cccnc1	n	n	n	n	x
O=C(NC(=S)N1CCN(C(c2ccccc2)c2ccccc2)CC1)c1ccc(S(=O)(=O)N2CCOCC2)cc1	56	n	n	n	n
CCN1C(=O)[C@H]2[C@@H](c3ccc(C)cc3)N3C(=O)N(c4ccccc4)C(=O)[C@@]3(Cc3ccc(Cl)cc3)[C@H]2C1=O	63	n	n	n	n
COc1ccc([N+](=O)[O-])cc1NC(=O)Cc1ccc(C)cc1	n	n	n	n	x
O=C(/C=C/c1cc([N+](=O)[O-])ccc1OC(F)F)NCc1ccc(F)cc1	72	n	n	n	86
O=C(/C=C/c1cc([N+](=O)[O-])ccc1OC(F)F)Nc1cccc([N+](=O)[O-])c1	n	n	n	n	x
Oc1ccc(Cl)cc1Sc1cc(Cl)ccc1O	88.4	n	n	x	97.7
CC(C)(C)OC(=O)NCCc1nnc(S(=O)(=O)Cc2ccc(Cl)cc2Cl)o1	63.6	n	n	n	66.6
Cc1c(Br)c([N+](=O)[O-])nn1CC(=O)Nc1ccc(C(C)C)cc1	73	n	n	n	59
COc1ccc(NC(=O)/C=C/c2ccccc2)c([N+](=O)[O-])c1	n	n	n	n	x
O=[N+]([O-])c1c(Nc2cccc(O)c2)cc(Cl)c2nonc12	78.0	n	n	n	49.8
CC(NC(=O)C1CCCO1)c1ccccc1 (stereo not given)	n	n	n	n	x
CC1CCN(c2nc(N3CCCCC3)nc(N3CCCCC3)n2)CC1	n	n	n	n	x
CCO[C@H]1OC(C(=O)N2CCN(Cc3ccc4c(c3)OCO4)CC2)=C[C@@H](c2csc3ccccc23)[C@@H]1CCCO	n	n	n	n	x
O=C(/C=C/c1ccccc1[N+](=O)[O-])N1CCN(c2ccc(F)cc2)CC1	n	n	n	n	x
Cc1c(C(=O)N/N=C/c2ccccc2)[nH]c2ccc(Cl)cc12	n	n	n	n	x
